Source: ChEMBL document CHEMBL1155664, “New carbazole alkaloids from Clausena anisata with antitumor promoting activity” (J Nat Prod, 2000)

Legend:
Format in all cases: cell-based
Raji [1] = experiment: Inhibition of 12-O-tetradecanoylphorbol-13-acetate-induced EBV-early antigen activation in human Raji cells assessed as EA activation at 32 nmol relative to 12-O-tetradecanoylphorbol-13-acetate; design: scale not given: the % may be the effect or the level left; settings: human gammaherpesvirus 4
Outline: (§1)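 Raji cells induced with TPA (32 pmol = 20 ng/mL) plus compound at 10, 100, 500 or 1000 mol ratio/TPA (0.32, 3.2, 16, 32 nmol). EBV early antigen activation expressed as % of the TPA-only positive control (100%), given with S.D. Results count only where Raji viability stays at or above 60% at 2 days.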

Raji [2] = experiment: Inhibition of 12-O-tetradecanoylphorbol-13-acetate-induced EBV-early antigen activation in human Raji cells assessed as EA activation at 16 nmol relative to 12-O-tetradecanoylphorbol-13-acetate; design: scale not given: the % may be the effect or the level left; settings: human gammaherpesvirus 4; outline: as §1
Raji [3] = experiment: Inhibition of 12-O-tetradecanoylphorbol-13-acetate-induced EBV-early antigen activation in human Raji cells assessed as EA activation at 3.2 nmol relative to 12-O-tetradecanoylphorbol-13-acetate; design: scale not given: the % may be the effect or the level left; settings: human gammaherpesvirus 4; outline: as §1
Raji [4] = experiment: Inhibition of 12-O-tetradecanoylphorbol-13-acetate-induced EBV-early antigen activation in human Raji cells assessed as EA activation at 0.32 nmol relative to 12-O-tetradecanoylphorbol-13-acetate; design: scale not given: the % may be the effect or the level left; settings: human gammaherpesvirus 4; outline: as §1
[5] = Cytotoxicity against human Raji cells assessed as cell viability at 32 nmol by trypan blue assay; settings: read-out: Activity
Outline: (§2)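 Raji cells treated with compound together with TPA (32 pmol, 20 ng/mL) at mole ratios to TPA of 10, 100, 500 or 1000 (0.32, 3.2, 16, 32 nmol). Viability determined by trypan blue staining 2 days after treatment. At least 60% viability is needed for the EBV-EA result to be valid.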

[6] = Cytotoxicity against human Raji cells assessed as cell viability at 16 nmol by trypan blue assay; settings: read-out: Activity; outline: as §2
[7] = Cytotoxicity against human Raji cells assessed as cell viability at 3.2 nmol by trypan blue assay; settings: read-out: Activity; outline: as §2
[8] = Cytotoxicity against human Raji cells assessed as cell viability at 0.32 nmol by trypan blue assay; settings: read-out: Activity; outline: as §2

| Compound | Activity (Raji [1]) | Activity (Raji [2]) | Activity (Raji [3]) | Activity (Raji [4]) | viability at 32 nmol [5] | viability at 16 nmol [6] | viability at 3.2 nmol [7] | viability at 0.32 nmol [8] |
| --- | --- | --- | --- | --- | --- | --- | --- | --- |
| COC(=O)c1cc(O)c2[nH]c3ccccc3c2c1 [CLAUSINE E] | 27.4% | 42.4% | 74.6% | 100% | 60% | > 80% | > 80% | > 80% |
| COc1cc2c(c3c1[nH]c1ccccc13)CC(C(C)(C)O)OC2=O (configuration not stated) [CLAUSAMINE C] | 12.4% | 27.2% | 72% | 92.3% | 60% | 70% | > 80% | > 80% |
| COC(=O)c1cc(O)c2[nH]c3ccccc3c2c1CC=C(C)C [CLAUSINE F] | 20.2% | 37.5% | 69.8% | 94.6% | 60% | > 80% | > 80% | > 80% |
| COC(=O)c1cc(OC)c2[nH]c3ccccc3c2c1CC=C(C)C [CLAUSAMINE] | 18.2% | 34.2% | 66% | 92.3% | 60% | 70% | > 80% | > 80% |
| C=C(C)C1Cc2c(cc(O)c3[nH]c4ccccc4c23)C(=O)O1 (configuration not stated) [CLAUSAMINE A] | 15.4% | 28.3% | 73.7% | 95.5% | 60% | 70% | > 80% | > 80% |
| C=C(C)C1Cc2c(cc(OC)c3[nH]c4ccccc4c23)C(=O)O1 (configuration not stated) [CLAUSAMINE B] | 18.3% | 39.2% | 78.2% | 100% | 60% | 70% | > 80% | > 80% |
| O=Cc1cc(O)c2[nH]c3ccccc3c2c1 [O-DEMETHYLMURRAYANINE] | 25.2% | 40.3% | 69.4% | 100% | 60% | > 80% | > 80% | > 80% |
| COc1cc(C=O)c(CC=C(C)C)c2c1[nH]c1ccccc12 [EKEBERGININE] | 10.5% | 22.4% | 63.5% | 90.3% | 60% | > 80% | > 80% | > 80% |
| COC(=O)c1ccc2[nH]c3ccccc3c2c1 | 21.7% | 46.3% | 81.4% | 100% | 60% | > 80% | > 80% | > 80% |
